Variants at the floor of the assay were thinned out.
B1: tRNA (parent)
chain: GUUCCGUUGGCGUAAUGGUAACGCGUCUCCCUCCUAAGGAGAAGACUGCGGGUUCGAGUCCCGUACGGAACG

Variants of: B1
Assay: yeast fitness relative to wild type (ratio to wild type); higher = fitter; tRNA-Arg(CCU), competitive growth, 37 C, YPD
Summary of the method: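 The tRNA-Arg(CCU) gene variants were made by chemical synthesis with a 3% per-site mutation rate at 69 sites and inserted at the native genomic locus of Saccharomyces cerevisiae. After pooling, the strains were competed in YPD at 37°C for 24 hours in six parallel replicates. Gene amplicons from the start population and each end population were read by 100-nucleotide paired-end sequencing, and Darwinian fitness relative to wild type was taken from genotype frequency changes. Genotypes needed ≥ 100 starting reads, and estimates < 0.5 were set to 0.5.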

| Variant | yeast fitness |
| --- | --- |
| A15U C22G C27G A42C G63C | ≤ 0.5 |
| G6A C24U U59C A69C | ≤ 0.5 |
| U3A A21U C60G C66U | ≤ 0.5 |
| A14G A15U C34U | 0.505 |
| U2G G12C | 0.757 |
| A37C A57U U59C | ≤ 0.5 |
| C5A U16A C22G C30A | ≤ 0.5 |
| A15C C49A G67C | ≤ 0.5 |
| U2A A69C | 0.959 |
| U2A C11A A14G C29U G68U | 0.564 |
| A20C A37G A45C | ≤ 0.5 |
| C5A C24U U35C C66U | 0.549 |
| C4A A45C U47A | 0.708 |
| C29U G41A A42C G50C A70G | ≤ 0.5 |
| U2C C24G U26A C31G | 0.639 |
| C24G A42G A43U U47A | 0.635 |
| C4A C61G | 0.71 |
| A14G C30A C34A A43C A65C A70C | ≤ 0.5 |
| U2A C11U G17A U64G | ≤ 0.5 |
| C30G G38A | 0.572 |
| U26C C27U C62A | 0.658 |

| Variant | yeast fitness |
| --- | --- |
| C5A C24U G25C C30G G50C G56A C66U | ≤ 0.5 |
| C5G U26C C55G U59A U64G | ≤ 0.5 |
| C29G U32A U64A | ≤ 0.5 |
| A37G A40U A65G | 0.571 |
| C27U C30U C46U U54G | ≤ 0.5 |
| G6C G56A | 1.03 |
| C5G A14G G17A U32C G56C C60G | 0.554 |
| A15C U35A G50C A65C | 0.603 |
| C30G C55G U59A U64G | ≤ 0.5 |
| A14G C49A | 0.694 |
| C5U U16C G18A C30A G58A G68U | ≤ 0.5 |
| C4U U32G A57G | ≤ 0.5 |
| A36U G56C A65C | ≤ 0.5 |
| G23C G41C G68A | ≤ 0.5 |
| U2C C4A C34A A43G G52C C60G A65G | ≤ 0.5 |
| G17A C30G C61G | ≤ 0.5 |
| U7C C34G G39C A42G C46G C61G | 0.538 |
| C11U G18A C62A A70C | ≤ 0.5 |
| C11A U16C C27G G48C | ≤ 0.5 |
| G56C G67C | 0.696 |
| C31U G48C C66U | 0.741 |

| Variant | yeast fitness |
| --- | --- |
| G6A C34G G68A | 0.556 |
| C5U G17C C27U A65G | ≤ 0.5 |
| C22A G50C A70G | ≤ 0.5 |
| G48A C66A G68U A70C | ≤ 0.5 |
| U16C C24U U53C C60G | 0.559 |
| C24A C33A C49U U54G G56A | ≤ 0.5 |
| C4U U8C | 0.942 |
| U16C A37G A42C G67A | ≤ 0.5 |
| C5A C31U A70G | 0.614 |
| C27A A37C G68A | ≤ 0.5 |
| G52A A65C | 0.848 |
| U2C U47C G67C | 0.719 |
| C27U C31U G52A | 0.639 |
| C27U C55U | 0.773 |
| C4U U8A C33U A36U | 0.545 |
| G6C A36C A65C G67A | ≤ 0.5 |
| C34G A36G A57U | ≤ 0.5 |
| G12C A43C C61G | ≤ 0.5 |
| C5G G9C A40U C66G | ≤ 0.5 |
| C5G G10A | 0.804 |
| U16A C24U C29A | 0.57 |

| Variant | yeast fitness |
| --- | --- |
| G39C G56C A57G | ≤ 0.5 |
| A14C C30U G58A | ≤ 0.5 |
| C4U G10C G23A U26C U32C A43G U53A | ≤ 0.5 |
| C4U G38C G50A A70G | ≤ 0.5 |
| G58A C60U A70G | 0.702 |
| C5A G50C | 0.626 |
| C4U C34U A40C G41A C62U A65U | ≤ 0.5 |
| G9A C27U A36G | 0.59 |
| C5A U28A C31U G51C | ≤ 0.5 |
| C29A C49G C55U | ≤ 0.5 |
| C5A C30G C31G U32C | 0.598 |
| C11G A42U C49U C62U | ≤ 0.5 |
| U19C G44C A69U | 0.762 |
| C55A G58C | 0.534 |
| U8G C11U | 0.646 |
| C31A U47A | 0.673 |
| U2G A42U | 0.804 |
| G52A G56C | 0.687 |
| U3C A20U A70C | 0.59 |
| U16C A42C A65U | 0.585 |
| U7G C11G C34U G41A A65C C66U | ≤ 0.5 |
